Bioassay records as filed in PubChem BioAssay.
Shown are actives, neighbours in structure and some others; about 6.4% of the full set was active somewhere.
WT yeast gro inh: growth inhibition of WT yeast, mitochondrial fusion screen. inhibition, % at 10 µM. mitochondrial fusion phenotypic screen, WT strain. 190,000 compounds, 2.1% hits; in the data active = inhibition above about 58%; tested in S. cerevisiae
TbMetRS inhib: blocks T. brucei methionyl-tRNA synthetase activity | purified T. brucei MetRS, ATP depletion, Kinase-Glo luminescence | inhibition, % at 11.9 µM | 360,000 compounds, 0.4% hits | AID 624268;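 active = inhibition above a per-plate cutoff of the control wells' mean inhibition plus 3 SD, cut at about 5.5% in these data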;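 note: 0% = DMSO wells median and 100% = median of wells with control inhibitor compound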
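Material – parasite MetRS enzyme · Medium – HEPES-MgCl2-KCl buffer plus DTT, spermine, BSA, pyrophosphatase · Reagent – ATP, methionine and E. coli bulk tRNA substrates · Times – 15 min enzyme-compound preincubation, 2 h reaction, 10 min detection, 25 °C · Measured by – luminescence of leftover ATP · Evaluation – percent inhibition relative to median high and low control wells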
MPTP block: inhibitors of mitochondrial permeability transition pore; 360,000 compounds, 1.4% hits; inhibition, % at 10 µM; isolated mouse mitochondria, Ca2+ swelling absorbance, 30 min; AID 602449;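 active = inhibition of 50% or more, scaled per plate between neutral and stimulator controls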;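 note: 0% = DMSO wells given calcium and 100% = 1 mM EGTA wells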
GRIN3A LBD mod: modulators (binders) of human NR3A ligand-binding domain; NR3A LBD differential scanning fluorimetry, Tm shift; 0% = protein alone, 100% = glycine-bound protein; Tm shift relative to glycine control, % at 25 µM; 340,000 compounds, 2.5% hits;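 active = melting temperature shift of at least 10% of the positive control shift, at one fixed dose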
EBV gp42 block: inhibitors of Epstein-Barr virus glycoprotein 42; Fluorescence polarization binding assay, mP read-out; inhibition, % (tested at 21.74 µM); 220,000 compounds, 0.42% hits; AID 1085; in the data active = inhibition above about 50%
Target sequence (Q1HVG2 whole entry, looked up): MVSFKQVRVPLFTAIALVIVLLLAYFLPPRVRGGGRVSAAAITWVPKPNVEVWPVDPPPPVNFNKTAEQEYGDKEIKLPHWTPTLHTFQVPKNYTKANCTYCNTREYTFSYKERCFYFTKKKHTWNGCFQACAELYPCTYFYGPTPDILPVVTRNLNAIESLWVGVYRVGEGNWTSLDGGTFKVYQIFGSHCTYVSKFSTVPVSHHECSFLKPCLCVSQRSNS
CHOP inhibitor: CHOP inhibition in unfolded protein response | CHO-K1 CHOP-promoter luciferase, tunicamycin-induced, 15-18 h | inhibition, % at 10 µM | 220,000 compounds, 3.8% hits | AID 2732;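 active = compounds that reduced the stress-induced luciferase reporter signal by more than about 70% of percent inhibition, limit read from the data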;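 note: 0% = tunicamycin plus vehicle and 100% = wells without tunicamycin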
MPTP counter: Rhodamine 123 counter-screen of mitochondrial pore hits. shares compounds with MPTP block. isolated mitochondria, membrane potential, Rhodamine 123 fluorescence. inhibition, % at 10 µM. 5,000 compounds, 78% hits; in the data active = inhibition above about 22%;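 note: 0% = DMSO vehicle and 100% = positive control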
MPTP swell DR: MPTP inhibition, dose response swelling confirmation; isolated mitochondria swelling, absorbance; 780 compounds, 58% hits; shares compounds with MPTP block; IC50, µM; AID 651561; in the data active = IC50 below about 20 µM
MPTP counter DR: MPTP inhibitor counter-screen activity, dose response. IC50, µM. isolated mitochondria counterscreen, fluorescence read-out. 780 compounds, 49% hits. shares compounds with MPTP block. AID 651564; in the data active = IC50 below about 80 µM
The depositor's hits bear a star; i = inactive; nt = not tested or not shown.

SMILES	WT yeast gro inh	TbMetRS inhib	MPTP block	GRIN3A LBD mod	EBV gp42 block	CHOP inhibitor	MPTP counter	others
Cc1ccc(O)c(-c2cc(C(=O)NCc3ccc4c(c3)OCO4)[nH]n2)c1	-0.1	-0.2	4.3	-17.9	14.5	-1.9	nt
C=CCc1c(C)nc(-c2ccccc2)nc1Nc1ccccc1O	20.6	-1.2	59.5*	1.7	-16.6	66.0	63.2*
COc1cc(C)c(C(C)C)cc1S(=O)(=O)n1cnc(C)c1	8.9	0.1	-1.3	-0.5	-13.5	nt	nt
CCOc1ccc2nc(N3C(=O)/C(=C/c4ccc(Cl)cc4)NC3=S)sc2c1	-15.6	0.6	92.4*	-0.7	64.1*	104.6*	5.3
COC(=O)c1cc(C(=O)NCC2CCCCC2)cc([N+](=O)[O-])c1	nt	-0.6	-2.6	-2.4	nt	nt	nt
COc1ccc(/C=C/CN2CCN(CCc3ccccc3)C(CCO)C2)cc1 (stereo not given)	30.4	0.3	1.6	-2.2	-0.8	13.0	nt
C=C(C)COc1ccc(-c2[nH]ncc2-c2ccc(OC)c(OC)c2)c(O)c1	6.0	-0.4	2.1	-1.3	-5.1	nt	nt
COc1ccc(CNC(=O)c2cccc3c(-c4ccc(F)c(F)c4)coc23)cc1OC	nt	-0.2	87.5*	nt	nt	nt	79.7*
COc1ccccc1CCNC(=O)C1(C)CC1(Cl)Cl (stereo not given)	nt	0.0	-1.7	2.9	nt	nt	nt
Fc1ccc(NC(=S)N2CCCN(c3ccc(C(F)(F)F)cn3)CC2)c(F)c1	nt	-0.7	71.2*	-2.1	-6.6	53.1	44.5*
Cc1ccc(NC(=O)CC(O)(C(F)(F)F)C(F)(F)F)c(Br)c1	-1.7	1.1	52.8*	-2.4	2.3	37.3	79.0*
COc1ccc(C(=O)NCC(c2cccs2)N2CCc3ccccc32)c(OC)c1 (stereo not given)	nt	-0.5	0.1	0.4	nt	nt	nt
Cc1cc(C)c(OCC(=O)Nc2ccc(S(=O)(=O)N3CCOCC3)cc2)c(C)c1	nt	-0.5	0.8	-15.3	nt	nt	nt
COc1cc(C2CC(=O)Nc3c2c(=O)nc2c(C)cccn32)cc(OC)c1OC (stereo not given)	0.1	-0.6	-2.0	1.2	-2.5	24.4	nt
CN(CC(=O)Nc1ccc(Cl)c(C(F)(F)F)c1)C(=O)c1cccc(N2C(=O)CCC2=O)c1	nt	0.1	0.3	-2.7	nt	nt	nt
O=C(O)CCc1ccc(-c2ccccc2)n1Cc1ccco1	-0.4	-1.2	-0.4	-5.6	-18.0	10.2	nt
CN1CCN(c2nc(-c3cccnc3)nc3scc(-c4ccccc4)c23)CC1	15.1	0.3	1.0	-2.2	-8.3	-5.3	nt
O=C(NN=Cc1cc([N+](=O)[O-])ccc1O)c1cccc2ccccc12	nt	-0.2	-1.0	1.3	nt	nt	nt
COc1ccc(NC(=O)CN(C)C(=O)CNC(=O)c2sc3ccccc3c2Cl)cc1	nt	0.7	-0.6	-7.0	nt	nt	nt
Cc1cc(/C=N/n2c(COc3ccccc3C)nc3ccccc3c2=O)c(O)c([N+](=O)[O-])c1	26.7	-0.3	70.5*	8.7	0.8	53.4	39.2*
O=C(NCCCCCCNC(=O)c1ccc(Br)s1)c1ccc(Br)s1	-1.2	3.4	53.8*	1.0	-20.4	-15.4	36.2*
c1ccc(-c2nc(NCCCn3ccnc3)c3oc4ccccc4c3n2)cc1	-6.6	-1.5	0.4	-17.3	10.8	23.0	nt
Cc1occc1-c1nnc(SCC(=O)NCc2ccco2)n1CC(C)C	-19.4	-0.4	62.9*	0.0	-8.0	27.3	6.2	MPTP swell DR=i;MPTP counter DR=>80
COC(=O)C1=C(Nc2ccc(C)cc2)C=C(C)C(C(=O)OC)C1c1cccc(OC)c1 (stereo not given)	40.7	0.0	3.1	2.2	-4.1	-17.2	nt
Nc1nc2nccc(-c3ccccn3)n2n1	-0.7	-0.3	-1.4	-1.3	-4.3	20.2	nt
SMILES	WT yeast gro inh	TbMetRS inhib	MPTP block	GRIN3A LBD mod	EBV gp42 block	CHOP inhibitor	MPTP counter	others
CN(CC(=O)Nc1ccc(Cl)c(C(F)(F)F)c1)C(=O)c1ccc(N2CCOCC2)c([N+](=O)[O-])c1	nt	0.0	2.6	nt	nt	nt	nt
CCCCCCC[C@@H](C/C=C/CCC(=O)N(C)C/C(=C/Cl)C/C(=C\C(=O)N1C[C@H](O)CC1=O)OC)OC	nt	-1.9	74.5*	-12.3	nt	nt	102.0*
CC(=O)c1cccc(NC(=O)c2ccc(NC(=O)CCS(=O)(=O)c3cccs3)cc2)c1	nt	0.7	-0.5	7.1	nt	nt	nt
Cc1cccc(C(=O)NNC2=C(C(=O)C(F)(F)F)CCC2)c1O	6.3	-1.1	92.8*	-1.8	-22.4	43.0	92.1*
CN(C)S(=O)(=O)c1cccc(NC(=S)NNC(=O)c2cc3ccccc3cc2O)c1	nt	2.6	51.7*	21.9*	nt	nt	48.0*
O=C(O)CCCNc1c(C(=O)Nc2ccc(Cl)cc2)cc([N+](=O)[O-])cc1[N+](=O)[O-]	13.8	1.6	87.7*	-0.7	-2.7	12.2	93.7*
CCOc1cc(CNC2CCCC2)cc(Cl)c1OCc1ccccc1	-3.1	-0.6	68.1*	-1.3	-20.7	66.9	-2.9	MPTP swell DR=3.12*;MPTP counter DR=48.8*
CCOC(=O)c1ccc(NC(=S)NCCc2ccc(F)cc2)cc1	53.6	-0.5	84.7*	23.6*	13.7	-1.5	78.8*
O=C(CSC1CC(=O)N(CC(c2ccccc2)c2ccccc2)C1=O)Nc1ccc(Cl)cc1 (stereo not given)	13.6	-1.3	74.6*	9.1	-9.7	52.7	79.3*
O=[N+]([O-])c1cccc(N=Nc2ccc(O)cc2O)c1	nt	0.2	83.7*	-7.6	nt	nt	72.5*
CC(=O)c1ccc(NC(=S)NC2CCCC(C)C2C)cc1 (stereo not given)	23.0	0.0	71.1*	-21.5	-3.8	-18.6	75.5*
CC(N=c1ccccn1C(=O)Nc1ccc(F)cc1)c1ccco1 (stereo not given)	7.2	-0.9	4.1	0.6	-12.6	18.7	nt
CC1(C)Cc2nc3sc4c(=O)n(Cc5ccccc5)cnc4c3cc2CS1	-1.3	-2.0	-0.3	3.4	-17.7	10.7	nt
CC1c2ccsc2CCN1C(=O)NC(=O)c1ccc(Cl)cc1 (stereo not given)	nt	-0.2	2.6	0.8	-7.0	16.6	nt
Cc1sc2ncnc(NCC(C)(C)N3CCOCC3)c2c1C	0.0	-1.1	80.2*	-8.2	-8.5	30.2	84.1*
CCCCCc1ccc(CC(=O)Nn2c(C)nc3ccccc3c2=O)cc1	56.2	-1.4	72.1*	-8.2	-7.6	53.9	67.6*
Cc1cc(=O)n(C)c(=O)n1CCCCCCOc1cccc([N+](=O)[O-])c1	-15.1	-0.3	57.1*	-2.1	12.7	22.2	20.5*
O=C(Nc1ccc(F)cc1F)N1CCCN(c2ccc(C(F)(F)F)cn2)CC1	nt	-0.5	1.8	2.0	2.0	4.0	nt
